Measured values published in paper PMC3549632 (Biochemistry, 2012).
Like-named read-outs stand apart in the source and are kept apart here.

Key:
[1] = target: T1, SULT1A1 (Homo sapiens, UniProt P50225); format: binding
How it was run: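 Purified tag-cleaved human SULT1A1 in 5.0 mM MgCl2, 25 mM potassium phosphate pH 7.4, 0 or 125 μM PAP, 25 ± 2 °C. Ligand titrated from ethanol:water (1:1), final ethanol <0.5%. Intrinsic fluorescence quenching read at λex 290 nm. Triplicate titrations averaged, ΔI/ΔImax vs total ligand least-squares fit with a quadratic single-site-per-monomer model, giving apparent […].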

[2] = target: T1, SULT1A1; assay: Presteady state; format: binding; conditions: for koff: pH 7.4, 25 °C
[3] = target: T1, SULT1A1; assay: SULT1A1 intrinsic hydrolysis of PAPS; format: biochemical; conditions: saturating 35S-PAPS (7.0 μM), MgCl2 5.0 mM, KPO4 25 mM, pH 7.4, 25 °C
[4] = pH 7.4, enzyme species PAPS·E (saturating PAPS)

T1 sequence (P50225 whole entry): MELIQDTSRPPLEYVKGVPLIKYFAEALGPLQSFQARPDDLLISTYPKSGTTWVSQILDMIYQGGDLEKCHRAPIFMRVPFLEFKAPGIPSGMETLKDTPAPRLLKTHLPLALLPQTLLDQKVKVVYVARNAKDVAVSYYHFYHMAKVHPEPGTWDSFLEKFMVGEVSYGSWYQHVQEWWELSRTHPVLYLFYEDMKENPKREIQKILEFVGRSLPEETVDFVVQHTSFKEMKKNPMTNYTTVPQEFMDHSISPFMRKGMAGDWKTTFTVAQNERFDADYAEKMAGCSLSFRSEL

Row | Kd ([1]; Kd, enzyme species E (zero PAP, open form), pH 7.4, 25 °C) [µM] | Kd ([1]; Kd, enzyme species PAP·E (saturating PAP, 125 μM; closed form), pH 7.4, 25 °C) [µM] | fold decrease in apparent on-rate constant at saturating PAPS ([2]; E vs PAPS·E) [fold] | Kd ([2]; Kd (koff/kon), enzyme species E, calculated from rate constants) [µM] | effect of PAPS on off-rate constant ([2]; saturating PAPS) | kcat (app) for SULT1A1 hydrolysis of PAPS [3] [s⁻¹] | SMILES | koff ([2]; pH 7.4, enzyme species E) [s⁻¹] | koff [2, 4] [s⁻¹] | Kd [1] [µM] | Kd [2] [µM] | effect of PAPS on binding on- and off-rate constants ([2]; saturating PAPS)
1 | 0.28 | 6.9 ± 0.9 | 26 | 0.27 | not affected | – | C[C@]12CC[C@@H]3c4ccc(O)cc4C[C@@H](CCCCCCCCC[S+]([O-])CCCC(F)(F)C(F)(F)F)[C@H]3[C@@H]1CC[C@@H]2O (stereo partly drawn) [fulvestrant, (7R,8R,9S,13S,14S,17S)-13-methyl-7-[9-(4,4,5,5,5-pentafluoropentyl-sulfinyl)nonyl]-6,7,8,9,11,12,14,15,16,17,-decahydrocyclopenta[α]phenanthrene-3,17-diol] | 1.8 | 1.7 | – | – | –
2 | – | – | – | – | – | 0.000767 | Nc1ncnc2c1ncn2[C@@H]1O[C@H](COP(=O)(O)OS(=O)(=O)O)[C@@H](OP(=O)(O)O)[C@H]1O [PAPS, 3′-phosphoadenosine 5′-phosphosulfate] | – | – | – | – | –
3 | – | – | – | – | – | – | C[C@]12CC[C@@H]3c4ccc(O)cc4CC[C@H]3[C@@H]1CC[C@@H]2O [E2, estradiol] | 1.6 | 1.9 | 1.7 | 1.3 | not significantly affected
